ChEMBL document CHEMBL4138318, “Discovery of 5-Cyano-6-phenylpyrimidin Derivatives Containing an Acylurea Moiety as Orally Bioavailable Reversal Agents against P-Glycoprotein-Mediated Mutidrug Resistance” (J Med Chem, 2018)
Active and inactive are the calls of the source. The rule behind the calls is not given here.

Key:
[1] = Cytotoxicity against human SW620 cells assessed as survival at 2 uM after 72 hrs by MTT assay relative to control; assay type: cell-based, SW-620; conditions: read-out: Survival
[2] = biological target: T1, ATP-dependent translocase ABCB1 (Homo sapiens, UniProt P08183); test: Inhibition of ABCB1 in human SW620/AD300 cells assessed as potentiation of paclitaxel-induced cytotoxicity by measuring fold reduction in paclitaxel IC50 at 0.5 uM after 72 hrs by MTT assay; assay type: cell-based
Method in brief: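 SW620/AD300 cells (~5×10^3/well) treated with graded paclitaxel with or without modulator (2 µM, or 0.5-2 µM in dose series; 0.1% DMSO solvent control) for 72 h; MTT (5 mg/mL stock) added 4 h, absorbance 490 nm. IC50 as mean ± SD of three independent runs; reversal fold = paclitaxel IC50 without/with modulator.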

SW620/AD300 [3] = test: Effect on ABCB1 expression in human SW620/AD300 cells up to 4 uM after 48 hrs by Western blot analysis; assay type: functional, cell-based
Method in brief: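 SW620/AD300 cells exposed to compound at 0, 1, 2 or 4 µM for 48 h, lysed, ultracentrifuged, protein quantified by BCA; equal protein run on SDS-PAGE, wet-transferred to nitrocellulose, primary antibody overnight at 4℃, secondary 2 h at room temperature, enhanced chemiluminescence detection; GAPDH as loading control.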

SW-620 = test: Increase in rhodamine 123 accumulation in human SW620 cells up to 4 uM preincubated for 4 hrs followed by rhodamine 123 addition measured after 30 mins by flow cytometry; assay type: functional, cell-based
[4] = biological target: T1, ATP-dependent translocase ABCB1; test: Inhibition of ABCB1 in human SW620/AD300 cells assessed as intracellular accumulation of [3H]-paclitaxel up to 4 uM preincubated for 4 hrs followed by [3H]-paclitaxel addition measured after 2 hrs by liquid scintillation counting method; assay type: cell-based
Method in brief: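 Cells pre-exposed with or without compound at various concentrations 4 h at 37°C, then 0.1 µM [3H]-paclitaxel added for 2 h in continued presence of treatment; washed three times in cold PBS, lysed, radioactivity counted by liquid scintillation. Mean ± SD of three independent assays.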

[5] = biological target: T1, ATP-dependent translocase ABCB1; test: Inhibition of ABCB1 in human SW620/AD300 cells assessed as reduction in [3H]-paclitaxel efflux preincubated for 4 hrs followed by [3H]-paclitaxel addition for 2 hrs measured after 120 mins by liquid scintillation counting method; assay type: cell-based
Method in brief: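 After 2 h loading with 0.1 µM [3H]-paclitaxel (following 4 h compound pre-exposure), SW620 or SW620/AD300 cells moved to label-free medium for a 2 h efflux phase; samples taken at 0, 30, 60 and 120 min and radioactivity counted by liquid scintillation. Three independent assays, mean ± SD.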

[6] = biological target: T1, ATP-dependent translocase ABCB1; test: Stimulation of human ABCB1 ATPase activity expressed in high-five insect cell membrane vesicles by colorimetric analysis
Method in brief: (§1)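 Vanadate-sensitive ABCB1 ATPase activity in High Five insect cell membrane vesicles, measured with a commercial ATPase kit under a modified protocol; compound tested across 0-40 µM; maximal fold stimulation and concentration giving 50% stimulation derived.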

[7] = biological target: T1, ATP-dependent translocase ABCB1; test: Stimulation of human ABCB1 ATPase activity expressed in high-five insect cell membrane vesicles assessed as compound concentration required for 50% stimulation by colorimetric analysis; conditions: read-out: Activity; method in brief: as §1
Cytochrome P450 3A4 = Cytochrome P450 3A4 (Homo sapiens, UniProt P08684); test: Inhibition of recombinant human CYP3A4 in presence of NADPH generating system by fluorescence assay; assay type: ADME
[8] = biological target: T1, ATP-dependent translocase ABCB1; test: Binding affinity to ABCB1 in human SW620/AD300 cells assessed as thermal stabilization preincubated for 30 mins followed by incubation at 40 to 61 degC for 3 mins by CETSA; assay type: cell-based; conditions: 0.05 h
Method in brief: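 SW620/AD300 cells lysed by three liquid-nitrogen freeze-thaw cycles; ultracentrifuged supernatant split into compound-treated and solvent-control portions, incubated 30 min at 37℃, aliquoted and heated 3 min at 40, 43, 46, 49, 52, 55, 58 or 61℃; remaining ABCB1 or ABCC1 detected by western blotting.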

SW620/AD300 [9] = test: Antitumor activity against ABCB1 overexpressing human SW620/AD300 cells xenografted in BALB/c nude mouse assessed as reduction in tumor volume at 20 mg/kg/day, po cotreated with 5 mg/kg, ip paclitaxel measured after 21 days; assay type: functional, organism-based
Method in brief: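 Female BALB/c nude mice (18-20 g, 5-6 weeks) bearing SW620/AD300 xenografts; grouping once tumours reached 100 mm3: saline vehicle […] ip, paclitaxel 5 mg/kg every 3 days ip, test agent 20 mg/kg/day orally, or the combination. Body weight and tumour volume recorded every 2 days over 21 days; tumours excised and weighed at end.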

T1 sequence (P08183 whole entry): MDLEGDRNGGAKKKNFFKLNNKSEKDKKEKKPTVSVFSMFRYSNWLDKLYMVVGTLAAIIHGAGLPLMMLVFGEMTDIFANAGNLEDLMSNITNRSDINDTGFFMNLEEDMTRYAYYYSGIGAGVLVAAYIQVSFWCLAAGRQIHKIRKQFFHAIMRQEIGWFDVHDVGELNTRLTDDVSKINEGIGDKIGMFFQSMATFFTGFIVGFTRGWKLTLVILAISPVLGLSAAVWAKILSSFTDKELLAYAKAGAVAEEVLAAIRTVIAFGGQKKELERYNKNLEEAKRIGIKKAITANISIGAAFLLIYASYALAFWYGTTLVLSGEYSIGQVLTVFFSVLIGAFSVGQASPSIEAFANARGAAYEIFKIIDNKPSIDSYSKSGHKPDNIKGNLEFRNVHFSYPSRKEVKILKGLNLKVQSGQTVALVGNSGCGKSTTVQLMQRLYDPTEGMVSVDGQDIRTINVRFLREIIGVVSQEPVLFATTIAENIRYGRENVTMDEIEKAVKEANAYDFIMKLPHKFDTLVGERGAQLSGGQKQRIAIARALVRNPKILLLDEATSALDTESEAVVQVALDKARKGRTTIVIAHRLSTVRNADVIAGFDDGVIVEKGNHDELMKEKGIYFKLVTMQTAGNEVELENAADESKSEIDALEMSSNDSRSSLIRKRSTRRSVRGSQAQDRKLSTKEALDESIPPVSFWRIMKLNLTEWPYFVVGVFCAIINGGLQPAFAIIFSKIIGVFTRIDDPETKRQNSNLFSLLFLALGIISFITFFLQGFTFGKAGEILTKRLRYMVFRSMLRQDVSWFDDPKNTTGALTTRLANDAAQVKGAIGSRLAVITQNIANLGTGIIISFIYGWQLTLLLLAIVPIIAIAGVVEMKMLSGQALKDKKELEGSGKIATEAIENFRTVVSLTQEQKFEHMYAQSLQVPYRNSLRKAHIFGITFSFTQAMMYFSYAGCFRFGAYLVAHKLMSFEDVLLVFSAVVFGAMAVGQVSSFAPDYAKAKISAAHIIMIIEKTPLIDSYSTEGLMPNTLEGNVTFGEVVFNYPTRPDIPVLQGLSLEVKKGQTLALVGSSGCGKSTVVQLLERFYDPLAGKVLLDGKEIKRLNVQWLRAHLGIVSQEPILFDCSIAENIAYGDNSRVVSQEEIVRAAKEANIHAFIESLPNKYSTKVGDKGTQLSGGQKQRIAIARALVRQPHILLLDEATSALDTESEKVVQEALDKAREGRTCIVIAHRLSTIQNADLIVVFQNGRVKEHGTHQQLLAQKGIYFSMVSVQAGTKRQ
Cytochrome P450 3A4, sequence (P08684 whole entry): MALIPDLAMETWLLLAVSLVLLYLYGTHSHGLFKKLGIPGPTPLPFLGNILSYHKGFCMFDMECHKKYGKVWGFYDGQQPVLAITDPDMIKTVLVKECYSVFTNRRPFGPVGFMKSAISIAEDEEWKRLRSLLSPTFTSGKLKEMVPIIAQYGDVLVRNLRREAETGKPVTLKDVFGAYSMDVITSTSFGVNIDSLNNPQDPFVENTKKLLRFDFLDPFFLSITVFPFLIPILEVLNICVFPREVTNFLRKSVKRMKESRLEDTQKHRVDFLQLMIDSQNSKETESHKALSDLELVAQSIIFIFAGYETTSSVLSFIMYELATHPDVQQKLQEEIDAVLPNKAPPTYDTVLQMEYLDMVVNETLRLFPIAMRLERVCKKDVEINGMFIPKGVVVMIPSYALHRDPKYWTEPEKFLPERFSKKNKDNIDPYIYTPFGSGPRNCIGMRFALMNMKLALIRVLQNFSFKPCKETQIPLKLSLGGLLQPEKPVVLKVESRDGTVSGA

COc1cc(-c2nc(SCC(=O)NC(=O)Nc3ccccn3)nc(Nc3cccc(Cl)c3)c2C#N)cc(OC)c1OC
viability at 72 h, 2 µM [1]: > 90% | fold change (FC) [2]: 72.17 | Activity (SW620/AD300 [3]): inactive | Activity (SW-620): inactive | inhibition (INH) [4]: Active | inhibition (INH) [5]: Dose-dependent effect | fold change (FC) [6]: 4.56 | EC50 [7]: 0.97 µM | IC50 (Cytochrome P450 3A4): 17.2 µM | Activity [8]: Active | Activity (SW620/AD300 [9]): Active
